# Reference: ChEMBL document CHEMBL1154608, “Substituted 2-aminothiopen-derivatives: a potential new class of GluR6-antagonists” (Eur J Med Chem, 2010)
# Assays:
# [1] = biological target: Glutamate receptor ionotropic kainate 1 (Homo sapiens) (UniProt P39086); assay: Antagonist activity at human recombinant GluR5 expressed in HEK cells coexpressing aequorine assessed as inhibition of glutamate-induced Ca2+ influx at 10 uM by luminescence reporter assay relative to control; conditions: HEK293
# [2] = biological target: Glutamate receptor ionotropic kainate 2 (Homo sapiens) (UniProt Q13002); assay: Antagonist activity at human recombinant GluR6 expressed in HEK cells coexpressing aequorine assessed as inhibition of glutamate-induced Ca2+ influx at 10 uM by luminescence reporter assay relative to control; conditions: HEK293
# [3] = Cytotoxicity against monkey COS7 cells at 0.1 to 10 uM after 24 hrs by MTT assay; conditions: chlorocebus aethiops, cos-7, 24 h
# [4] = system: N2a; assay: Cytotoxicity against mouse N2A cells at 0.1 to 10 uM after 24 hrs by MTT assay; assay type: cell-based
# Outline: (§1)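 Cell viability was measured by MTT in N2A neuroblastoma and COS7 monkey kidney cells after 24 h compound incubation. Formazan was released with lysis buffer and absorbance was read at 590 nm.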
# [5] = system: N2a; assay: Cytotoxicity against mouse N2A cells at 100 uM after 24 hrs by MTT assay; assay type: cell-based
# Outline: as §1
# [6] = Cytotoxicity against monkey COS7 cells at 100 uM after 24 hrs by MTT assay; conditions: chlorocebus aethiops, cos-7, 24 h
# [7] = biological target: Glutamate receptor ionotropic kainate 1 (Homo sapiens) (UniProt P39086); assay: Antagonist activity at human recombinant GluR5 expressed in HEK cells coexpressing aequorine assessed as inhibition of glutamate-induced Ca2+ influx at 100 uM by luminescence reporter assay relative to control; conditions: HEK293
# [8] = biological target: Glutamate receptor ionotropic kainate 2 (Homo sapiens) (UniProt Q13002); assay: Antagonist activity at human recombinant GluR6 expressed in HEK cells coexpressing aequorine assessed as inhibition of glutamate-induced Ca2+ influx at 100 uM by luminescence reporter assay relative to control; conditions: HEK293
# Chain of Glutamate receptor ionotropic kainate 1 (Homo sapiens) (P39086 whole entry, looked up): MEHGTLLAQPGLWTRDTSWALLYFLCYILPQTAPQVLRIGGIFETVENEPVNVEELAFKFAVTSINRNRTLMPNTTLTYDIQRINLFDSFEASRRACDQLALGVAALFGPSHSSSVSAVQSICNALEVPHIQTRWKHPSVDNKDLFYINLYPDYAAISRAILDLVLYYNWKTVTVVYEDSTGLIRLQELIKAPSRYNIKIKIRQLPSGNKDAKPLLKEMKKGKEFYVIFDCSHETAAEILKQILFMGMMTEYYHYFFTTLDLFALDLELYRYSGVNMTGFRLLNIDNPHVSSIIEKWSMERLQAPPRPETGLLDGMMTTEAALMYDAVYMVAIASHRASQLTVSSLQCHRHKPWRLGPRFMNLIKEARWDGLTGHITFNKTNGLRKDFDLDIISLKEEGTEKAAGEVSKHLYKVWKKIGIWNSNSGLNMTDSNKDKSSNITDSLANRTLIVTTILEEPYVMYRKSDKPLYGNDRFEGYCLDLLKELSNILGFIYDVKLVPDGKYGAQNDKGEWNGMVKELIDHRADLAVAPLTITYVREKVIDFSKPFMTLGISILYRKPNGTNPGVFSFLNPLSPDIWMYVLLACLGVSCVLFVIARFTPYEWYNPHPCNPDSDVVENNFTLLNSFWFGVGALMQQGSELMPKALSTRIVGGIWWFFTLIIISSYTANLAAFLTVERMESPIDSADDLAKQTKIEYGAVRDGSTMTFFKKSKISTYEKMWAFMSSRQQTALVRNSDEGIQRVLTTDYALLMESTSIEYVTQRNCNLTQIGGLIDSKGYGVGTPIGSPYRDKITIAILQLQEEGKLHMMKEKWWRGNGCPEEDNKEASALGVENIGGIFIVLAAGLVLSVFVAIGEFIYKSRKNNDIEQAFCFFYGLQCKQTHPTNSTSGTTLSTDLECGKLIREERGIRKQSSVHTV
# Chain of Glutamate receptor ionotropic kainate 2 (Homo sapiens) (Q13002 whole entry, looked up): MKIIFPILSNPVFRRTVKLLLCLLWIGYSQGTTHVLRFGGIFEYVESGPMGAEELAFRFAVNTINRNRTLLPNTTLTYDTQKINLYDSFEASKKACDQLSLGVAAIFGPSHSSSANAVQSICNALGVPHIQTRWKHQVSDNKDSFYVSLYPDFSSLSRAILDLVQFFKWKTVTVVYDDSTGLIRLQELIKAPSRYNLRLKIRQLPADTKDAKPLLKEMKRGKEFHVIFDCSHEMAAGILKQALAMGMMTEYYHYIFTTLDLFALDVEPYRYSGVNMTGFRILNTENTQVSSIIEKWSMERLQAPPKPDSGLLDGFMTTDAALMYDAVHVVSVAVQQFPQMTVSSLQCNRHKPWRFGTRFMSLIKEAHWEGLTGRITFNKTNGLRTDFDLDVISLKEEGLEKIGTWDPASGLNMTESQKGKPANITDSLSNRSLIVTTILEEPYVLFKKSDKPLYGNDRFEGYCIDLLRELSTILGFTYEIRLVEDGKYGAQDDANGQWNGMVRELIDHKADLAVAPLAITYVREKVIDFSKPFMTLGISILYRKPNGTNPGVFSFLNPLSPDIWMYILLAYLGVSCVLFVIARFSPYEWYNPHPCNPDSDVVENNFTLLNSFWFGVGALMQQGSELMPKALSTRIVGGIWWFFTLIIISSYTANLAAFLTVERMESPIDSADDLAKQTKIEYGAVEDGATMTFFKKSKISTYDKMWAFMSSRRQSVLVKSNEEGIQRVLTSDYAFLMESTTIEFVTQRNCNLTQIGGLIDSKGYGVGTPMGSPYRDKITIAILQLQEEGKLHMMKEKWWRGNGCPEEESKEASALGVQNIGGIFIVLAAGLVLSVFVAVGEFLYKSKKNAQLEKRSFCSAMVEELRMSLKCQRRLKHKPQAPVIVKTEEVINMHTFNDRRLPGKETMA
Structure (SMILES),inhibition [1] [%],inhibition [2] [%],also measured
CCSc1nc2sc(-c3ccccc3)c(C)c2c(=O)[nH]1,1,0,–
CCOC(=O)c1c(N)sc(-c2ccccc2)c1-c1ccccc1,13,–,Activity [3]: Non-toxic; Activity [4]: Non-toxic; Activity [5]: Toxic
CCOC(=O)c1c(N=NN2CCOCC2)sc(-c2ccccc2)c1C,4,–,–
CCn1c(=O)[nH]c2sc3c(c2c1=O)CCCC3,6,7.1,–
CCOC(=O)c1c(N)sc(-c2ccc(F)cc2)c1C,0,–,–
CCOC(=O)c1c(NC(=O)CN2CCOCC2)sc(-c2ccccc2)c1C,14,9,–
Cc1c(-c2ccccc2)sc2[nH]c(=S)[nH]c(=O)c12,10,-2,–
CCOC(=O)c1c(N=NN(C)C)sc(-c2ccccc2)c1C,10,–,–
CCOC(=O)Nc1sc2c(c1C(N)=O)CCCC2,14,17,–
CCOC(=O)c1c(N)sc2c1CCCC2,7,11,–
COC(=O)c1c(N)sc(-c2ccccc2)c1C,–,–,Activity [3]: Non-toxic; Activity [4]: Non-toxic; Activity [6]: Non-toxic
Oc1nc(S)nc2sc3c(c12)CCCC3,17,0,–
CCOC(=O)c1c(NC(=O)c2ccccc2)sc(-c2ccccc2)c1C,-3,5,–
CCOC(=O)c1c(N)sc(-c2ccc(OC)cc2)c1C,1,–,–
CCNC(=O)Nc1sc2c(c1C(N)=O)CCCC2,0.1,12,–
NC(=O)c1c(N)sc2c1CCCC2,4,13,–
CCOC(=O)c1c(NC(=O)C(F)(F)F)sc(-c2ccccc2)c1C,18,20,–
CCOC(=O)Nc1cc(C)c(-c2ccccc2)s1,1,18,–
CCOC(=O)c1c(N)sc(-c2ccccc2Cl)c1C,10,–,–
CCOC(=O)C(=O)Nc1sc(-c2ccccc2)c(C)c1C(=O)OCC,4,10,–
CCSc1nc2sc3c(c2c(=O)[nH]1)CCCC3,8,4,–
Cc1c(-c2ccccc2)sc(N)c1C(N)=O,–,–,inhibition [8]: 3%; inhibition [7]: 2%
CCOC(=O)c1c(NC(=O)CNCc2ccccc2)sc(-c2ccccc2)c1C,25,4,–
CCOC(=O)c1cc(-c2ccccc2)sc1N,–,-1,inhibition [7]: 25%
CCOC(=O)c1c(-n2cccc2)sc(-c2ccccc2)c1C,-1,2,–
CCn1c(=O)[nH]c2sc(-c3ccccc3)c(C)c2c1=O,11.8,9.5,–

# Now from value to molecule, other results behind:
inhibition [1] [%],inhibition [2] [%],Structure (SMILES),also measured
0,–,CCOC(=O)c1c(Cl)sc(-c2ccccc2)c1C,–
5.8,17,CCNC(=O)Nc1sc(-c2ccccc2)c(C)c1C(N)=O,–
12,–,CCOC(=O)c1c(N)sc(-c2ccccc2)c1C,Activity [3]: Non-toxic; Activity [4]: Non-toxic; Activity [5]: Toxic; Activity [6]: Toxic
–,44,Cc1c(-c2ccccc2)sc(N)c1C(=O)O,inhibition [7]: 20%
4.5,19,CCOC(=O)c1c(NC)sc(-c2ccccc2)c1C,–
4,–,Cc1c(-c2ccccc2)sc(N)c1C(=O)OC(C)(C)C,–
7,-6.5,CCNC(=S)Nc1sc(-c2ccccc2)c(C)c1C(=O)OCC,–
19,12,CCOC(=O)Nc1sc(-c2ccccc2)c(C)c1C(N)=O,–
9,4,CCNC(=O)c1c(N)sc(-c2ccccc2)c1C,–
17,–,Cc1c(-c2ccccc2)sc(N)c1C(=O)c1ccccc1,–
3,4,CCOC(=O)c1c(NC(C)=O)sc(-c2ccccc2)c1C,–
0.5,9,CCNC(=O)Nc1sc(-c2ccccc2)c(C)c1C(=O)OCC,–
0,–,CCOC(=O)c1c(N=C=S)sc(-c2ccccc2)c1C,Activity [3]: Non-toxic; Activity [4]: Non-toxic; Activity [5]: Toxic; Activity [6]: Toxic
17,–,Cc1c(-c2ccccc2)sc(N)c1C#N,–
12,7,CCOC(=O)Nc1sc(-c2ccccc2)c(C)c1C(=O)O,–
7,–,CCOC(=O)c1c(N=NC#N)sc(-c2ccccc2)c1C,–
5,–,CCCOC(=O)c1c(N)sc(-c2ccccc2)c1C,Activity [3]: Non-toxic; Activity [4]: Non-toxic; Activity [5]: Toxic; Activity [6]: Toxic
